Measurements reported in ChEMBL document CHEMBL4689842, “EUbOPEN Chemogenomics Library wave 1” (2021).

Tested on: HEK-293T
Assay: Multiplex assay against HEK293T;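 as to Population Tubulin-Different-Phenotype (%): share of the cells with healthy nuclei that show this phenotype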
Assay type: toxicity, cell-based
Settings: human
Procedure, shortened: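 Tubulin, mitochondrial-mass and membrane-permeability phenotypes are per cents of healthy-nucleus cells. Cells were gated by CellPathfinder machine learning into Hoechst high-intensity objects or normal cells, normal cells into healthy, pyknosed or fragmented nuclei, and pyknosed cells into mitotic or apoptotic. Before that, live cells stained at seeding with Hoechst33342, BioTracker Green Microtubule Cytoskeleton Dye, MitoTracker Red and Annexin V Alexa Fluor 680 were imaged on a CQ1 microscope at 37°C and 5% CO2 after compound addition.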

[1] = 12 h, 1 µM, compound concentration 1 uM, replicate 1
[2] = 12 h, 1 µM, compound concentration 1 uM, replicate 2
[3] = 12 h, 10 µM, compound concentration 10 uM, replicate 1
[4] = 12 h, 10 µM, compound concentration 10 uM, replicate 2
[5] = 24 h, 1 µM, compound concentration 1 uM, replicate 1
[6] = 24 h, 1 µM, compound concentration 1 uM, replicate 2
[7] = 24 h, 10 µM, compound concentration 10 uM, replicate 1
[8] = 24 h, 10 µM, compound concentration 10 uM, replicate 2
[9] = 48 h, 1 µM, compound concentration 1 uM, replicate 1
[10] = 48 h, 1 µM, compound concentration 1 uM, replicate 2
[11] = 48 h, 10 µM, compound concentration 10 uM, replicate 1
[12] = 48 h, 10 µM, compound concentration 10 uM, replicate 2

## CC(/C=C1\SC(=S)N(CCCC(=O)Nc2ccc(C(=O)O)c(O)c2)C1=O)=C\c1ccccc1
[1]
  Population Apoptotic (%): 38%
  Population Fragmented Nuclei (%): 11%
  Population Healthy Nuclei (%): 34%
  Population Hoechst High Intensity Objects (%): 9%
  Population Membrane Permeable-Phenotype (%): 3%
  Population Mitochondria Different-Phenotype (%): 68%
  Population Mitotic Cells (%): 61%
  Population Normal (%): 90%
  Population Pyknosed Nuclei (%): 53%
  Population Tubulin-Different-Phenotype (%): 34%
  Total Cell Count: 251
[2]
  Population Apoptotic (%): 5%
  Population Fragmented Nuclei (%): 2%
  Population Healthy Nuclei (%): 44%
  Population Hoechst High Intensity Objects (%): 2%
  Population Membrane Permeable-Phenotype (%): 9%
  Population Mitochondria Different-Phenotype (%): 20%
  Population Mitotic Cells (%): 94%
  Population Normal (%): 97%
  Population Pyknosed Nuclei (%): 52%
  Population Tubulin-Different-Phenotype (%): 21%
  Total Cell Count: 242
[3]
  Population Apoptotic (%): 40%
  Population Fragmented Nuclei (%): 10%
  Population Healthy Nuclei (%): 35%
  Population Hoechst High Intensity Objects (%): 13%
  Population Membrane Permeable-Phenotype (%): 6%
  Population Mitochondria Different-Phenotype (%): 65%
  Population Mitotic Cells (%): 59%
  Population Normal (%): 86%
  Population Pyknosed Nuclei (%): 54%
  Population Tubulin-Different-Phenotype (%): 34%
  Total Cell Count: 255
[4]
  Population Apoptotic (%): 8%
  Population Fragmented Nuclei (%): 5%
  Population Healthy Nuclei (%): 50%
  Population Hoechst High Intensity Objects (%): 1%
  Population Membrane Permeable-Phenotype (%): 5%
  Population Mitochondria Different-Phenotype (%): 5%
  Population Mitotic Cells (%): 91%
  Population Normal (%): 98%
  Population Pyknosed Nuclei (%): 43%
  Population Tubulin-Different-Phenotype (%): 8%
  Total Cell Count: 269
[5]
  Population Apoptotic (%): 41%
  Population Fragmented Nuclei (%): 13%
  Population Healthy Nuclei (%): 41%
  Population Hoechst High Intensity Objects (%): 13%
  Population Membrane Permeable-Phenotype (%): 1%
  Population Mitochondria Different-Phenotype (%): 53%
  Population Mitotic Cells (%): 58%
  Population Normal (%): 86%
  Population Pyknosed Nuclei (%): 45%
  Population Tubulin-Different-Phenotype (%): 26%
  Total Cell Count: 263
[6]
  Population Apoptotic (%): 16%
  Population Fragmented Nuclei (%): 5%
  Population Healthy Nuclei (%): 62%
  Population Hoechst High Intensity Objects (%): 1%
  Population Membrane Permeable-Phenotype (%): 13%
  Population Mitochondria Different-Phenotype (%): 10%
  Population Mitotic Cells (%): 84%
  Population Normal (%): 98%
  Population Pyknosed Nuclei (%): 32%
  Population Tubulin-Different-Phenotype (%): 30%
  Total Cell Count: 315
[7]
  Population Apoptotic (%): 41%
  Population Fragmented Nuclei (%): 11%
  Population Healthy Nuclei (%): 38%
  Population Hoechst High Intensity Objects (%): 16%
  Population Membrane Permeable-Phenotype (%): 2%
  Population Mitochondria Different-Phenotype (%): 60%
  Population Mitotic Cells (%): 58%
  Population Normal (%): 83%
  Population Pyknosed Nuclei (%): 49%
  Population Tubulin-Different-Phenotype (%): 50%
  Total Cell Count: 261
[8]
  Population Apoptotic (%): 7%
  Population Fragmented Nuclei (%): 2%
  Population Healthy Nuclei (%): 72%
  Population Hoechst High Intensity Objects (%): 1%
  Population Membrane Permeable-Phenotype (%): 13%
  Population Mitochondria Different-Phenotype (%): 5%
  Population Mitotic Cells (%): 92%
  Population Normal (%): 98%
  Population Pyknosed Nuclei (%): 24%
  Population Tubulin-Different-Phenotype (%): 23%
  Total Cell Count: 356
[9]
  Population Apoptotic (%): 31%
  Population Fragmented Nuclei (%): 19%
  Population Healthy Nuclei (%): 40%
  Population Hoechst High Intensity Objects (%): 10%
  Population Membrane Permeable-Phenotype (%): 4%
  Population Mitochondria Different-Phenotype (%): 24%
  Population Mitotic Cells (%): 68%
  Population Normal (%): 89%
  Population Pyknosed Nuclei (%): 40%
  Population Tubulin-Different-Phenotype (%): 26%
  Total Cell Count: 330
[10]
  Population Apoptotic (%): 3%
  Population Fragmented Nuclei (%): 4%
  Population Healthy Nuclei (%): 83%
  Population Hoechst High Intensity Objects (%): 3%
  Population Membrane Permeable-Phenotype (%): 9%
  Population Mitochondria Different-Phenotype (%): 3%
  Population Mitotic Cells (%): 96%
  Population Normal (%): 96%
  Population Pyknosed Nuclei (%): 11%
  Total Cell Count: 570
[11]
  Population Apoptotic (%): 49%
  Population Fragmented Nuclei (%): 17%
  Population Healthy Nuclei (%): 44%
  Population Hoechst High Intensity Objects (%): 12%
  Population Membrane Permeable-Phenotype (%): 2%
  Population Mitochondria Different-Phenotype (%): 26%
  Population Mitotic Cells (%): 50%
  Population Normal (%): 87%
  Population Pyknosed Nuclei (%): 37%
  Population Tubulin-Different-Phenotype (%): 29%
  Total Cell Count: 339
[12]
  Population Apoptotic (%): 12%
  Population Fragmented Nuclei (%): 7%
  Population Healthy Nuclei (%): 86%
  Population Hoechst High Intensity Objects (%): 3%
  Population Membrane Permeable-Phenotype (%): 9%
  Population Mitochondria Different-Phenotype (%): 3%
  Population Mitotic Cells (%): 87%
  Population Normal (%): 96%
  Population Pyknosed Nuclei (%): 6%
  Population Tubulin-Different-Phenotype (%): 16%
  Total Cell Count: 675
